Data on 12 compounds can be found in ChEMBL document CHEMBL1157627, “A novel insulin secretagogue based on a dinucleoside polyphosphate scaffold” (J Med Chem, 2010).

In general, EC50 refers to the concentration giving half of the maximal effect. As a reminder, the half-life is how long it takes for the measured level to halve.

The target of data set [1] is T1, P2Y purinoceptor 1 (Homo sapiens, UniProt P47900). The data set can be described thus: Agonist activity at P2Y1 receptor expressed in human HEK293 cells. Format: functional, cell-based.
T1 sequence (P47900 whole entry): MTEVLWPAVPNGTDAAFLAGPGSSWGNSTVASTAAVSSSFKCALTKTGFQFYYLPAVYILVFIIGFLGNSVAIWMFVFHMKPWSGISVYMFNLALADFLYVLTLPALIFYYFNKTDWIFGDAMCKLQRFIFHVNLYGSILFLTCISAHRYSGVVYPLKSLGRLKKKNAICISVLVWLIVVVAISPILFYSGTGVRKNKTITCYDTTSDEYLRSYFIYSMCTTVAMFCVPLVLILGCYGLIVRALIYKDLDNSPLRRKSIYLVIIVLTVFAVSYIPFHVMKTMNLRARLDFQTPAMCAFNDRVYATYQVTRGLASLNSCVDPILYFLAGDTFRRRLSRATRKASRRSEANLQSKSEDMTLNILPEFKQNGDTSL
Data set [2] concerns Pancreas. Description: Induction of insulin secretion in isolated rat pancreas. Format: functional, tissue-based.
Data set [3] concerns Pancreas. The data set can be described thus: Induction of insulin secretion in isolated rat pancreas relative to basal level. It is filed as functional.
A short description of data set [4]: Stability in human blood assessed as half life. Format: ADME, tissue-based.
Data set [5] addresses T1, P2Y purinoceptor 1. The data set can be described thus: Agonist activity at G-protein coupled P2Y1 receptor expressed in human 1321N1 cells assessed as increase in calcium by Fura2 assay. It is filed as functional, cell-based. Summed up: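 Cell suspensions loaded with fura-2; [Ca2+]i read by dual-excitation spectrofluorometry at 37 °C in 10 mM HEPES-buffered saline pH 7.4 with 1 mM CaCl2 and 1 mM MgCl2. EC50 from maximal [Ca2+]i rise across concentrations; three experiments on separate days.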

The subject of data set [6] is Rattus norvegicus. The data set can be described thus: Antihyperglycemic activity against Han Wistar rat assessed as blood glucose level at […], iv after 45 mins by OGTT. It is filed as functional.
Data set [7] has as its system Rattus norvegicus. Description: Antihyperglycemic activity against Han Wistar rat assessed as increase in insulin level at […], iv after 5 mins relative to basal level. It is filed as functional.
A short description of data set [8]: Stability after 3 hrs in presence of alkaline phosphatase. The settings on record: isolated protein. Format: ADME. The procedure, abridged: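 4 mM nucleotide with calf intestine alkaline phosphatase (12.5 units) in 0.1 M Tris-HCl, 0.1 M MgCl2, final pH 9.8, at 37 °C for 3 h. Stopped at 80 °C for 15 min, then weak anion-exchange cleanup and freeze-drying. Residual analogue quantified by change in reverse-phase HPLC peak integration over time.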

For data set [9], the system named is Pancreas. The data set can be described thus: Increase in insulin secretion in isolated rat pancreas relative to ATP. Format: functional.
A short description of data set [10]: Stability in human serum assessed as half life of hydrolysis. Format: ADME, cell-free.
Data set [11] concerns Rattus norvegicus. Description: Antihyperglycemic activity against Han Wistar rat assessed as blood glucose level at […], iv after 150 mins by OGTT. It is filed as functional.
Data set [12] is described as follows: Stability in human whole blood assessed as half life. Format: ADME, tissue-based.
For data set [13], the system named is Rattus norvegicus. Description: Antihyperglycemic activity against Han Wistar rat assessed as blood glucose level at 1 mg/kg, po after 45 mins by OGTT. It is filed as functional. Summed up: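 Overnight-fasted male Wistar Han rats, 10-11 weeks old, jugular-cannulated, 5 per group. Glibenclamide 1 mg/kg given orally at t = -30 min, then oral glucose 2 g/kg (3 mL/kg) at t = 0. Tail vein blood glucose read by glucometer over time, compared with saline-treated controls.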

Structures are written as SMILES.

`[BH3-]P(=O)(OC[C@H]1O[C@@H](n2cnc3c(N)nc(SC)nc32)[C@H](O)[C@H]1O)OP(=O)([O-])OP(=O)([O-])[O-].[Na+].[Na+].[Na+].[Na+]` (stereo not given in full): the EC50 on P2Y purinoceptor 1 [1] stood at 2.6 nM; in the data set on Pancreas [2] it was 28 nM. For the same compound, in the data set with Pancreas [3], the “fold change (FC)” value was 9. With `Nc1nc2c(ncn2[C@@H]2O[C@H](COP(=O)(O)OP(=O)(O)OP(=O)(O)OP(=O)(O)OC[C@H]3O[C@@H](n4cnc5c(=O)[nH]c(N)nc54)[C@H](O)[C@@H]3O)[C@@H](O)[C@H]2O)c(=O)[nH]1`, the half-life in [4] came to 5 min.

Take `CSc1nc(N)c2ncn([C@@H]3O[C@H](COP(=O)([O-])CP(=O)([O-])OP(=O)([O-])OP(=O)([O-])OC[C@H]4O[C@@H](n5cnc6c(N)nc(SC)nc65)[C@H](O)[C@@H]4O)[C@@H](O)[C@H]3O)c2n1.[Na+].[Na+].[Na+].[Na+]`: on P2Y purinoceptor 1 [5] (read-out: EC50), the EC50 turned out to be 420 nM. For the same compound, the Activity with Rattus norvegicus [6] is 100 mg/dL. In addition, the FC in the data set with Rattus norvegicus [7] came to 4. In addition, the Stability result in data set [8] is reported as “Stable”.

Take `CSc1nc(N)c2ncn([C@@H]3O[C@H](COP(=O)([O-])OP(=O)([O-])CP(=O)([O-])OP(=O)([O-])OC[C@H]4O[C@@H](n5cnc6c(N)nc(SC)nc65)[C@H](O)[C@@H]4O)[C@@H](O)[C@H]3O)c2n1.[Na+].[Na+].[Na+].[Na+]`: on P2Y purinoceptor 1 [5] (read-out: EC50), the EC50 came to 460 nM. The Stability entry in data set [8] is “Stable”.

For the compound `CSc1nc(N)c2ncn([C@@H]3O[C@H](COP(=O)([O-])CP(=O)([O-])OP(=O)([O-])OC[C@H]4O[C@@H](n5cnc6c(N)nc(SC)nc65)[C@H](O)[C@@H]4O)[C@@H](O)[C@H]3O)c2n1.[Na+].[Na+].[Na+]`, on P2Y purinoceptor 1 [5] (1321-n1), the EC50 entry was “Not Active”. Moreover, the Stability result in data set [8] is on record as “Stable”. Take `Nc1ncnc2c1ncn2[C@H]1O[C@@H](COP(=O)(O)OP(=O)(O)OP(=O)(O)OC[C@@H]2O[C@H](n3cnc4c(N)ncnc43)[C@@H](O)[C@H]2O)[C@H](O)[C@@H]1O`: at P2Y purinoceptor 1 [5] (read-out: EC50), the EC50 came out at 11 nM. `CCCCCCSc1nc(N)c2ncn([C@H]3O[C@@H](COP(O)(=S)OP(=O)(O)OP(=O)(O)O)[C@H](O)[C@@H]3O)c2n1` (stereo not given in full): in the data set with Pancreas [9], the “fold change (FC)” value is on record as 100. As to `CSc1nc(N)c2ncn([C@@H]3O[C@H](COP(=O)(O)OP(=O)(O)O)[C@@H](O)[C@H]3O)c2n1` (single isomer, unassigned), the half-life in data set [10] was 726 min.

Regarding `CSc1nc(N)c2ncn([C@@H]3O[C@H](COP(=O)(O)OP(=O)(O)CP(=O)(O)O)[C@@H](O)[C@H]3O)c2n1` (single isomer, unassigned), at P2Y purinoceptor 1 [5] (read-out: EC50), the EC50 worked out at 80 nM. Moreover, the Activity in the data set on Rattus norvegicus [11] amounted to 85 mg/dL. `Nc1ncnc2c1ncn2[C@@H]1O[C@H](COP(=O)(O)OP(=O)(O)O)[C@@H](O)[C@H]1O` [ADENOSINE DIPHOSPHATE]: the EC50 on P2Y purinoceptor 1 [5] (read-out: EC50) turned out to be 14 nM. In the case of `Nc1ncnc2c1ncn2[C@@H]1O[C@H](COP(=O)(O)OP(=O)(O)OP(=O)(O)OP(=O)(O)OC[C@H]2O[C@@H](n3cnc4c(N)ncnc43)[C@H](O)[C@@H]2O)[C@@H](O)[C@H]1O` [DIADENOSINE TETRAPHOSPHATE], in data set [12], the half-life was found to be 2 min.

On to `COc1ccc(Cl)cc1C(=O)NCCc1ccc(S(=O)(=O)NC(=O)NC2CCCCC2)cc1` [GLYBURIDE], for which the Activity in the data set with Rattus norvegicus [13] came out at 63 mg/dL.
